Experimental data published in ChEMBL document CHEMBL1240396, “In vitro sensitivities of Plasmodium falciparum to different antimalarial drugs in Uganda” (Antimicrob Agents Chemother, 2010).

Columns and labels:
Plasmodium falciparum [1] = experiment: Antimicrobial activity against chloroquine-resistant Plasmodium falciparum K1 by ELISA; format: functional, organism-based
Procedure, shortened: (§1)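 Reference laboratory lines run as controls. Drug-predosed wells held seven duplicate 2-fold dilutions (CQ 15.7–1,002 nM; MDAQ 6.25–400 nM; QN 15.4–985 nM; DHA 0.13–8.5 nM; LM 0.2–12.5 nM; PQ 1.6–100 nM). Incubated 72 h, 37°C, 5% CO2, freeze-thawed, and HRP-2 measured by ELISA at A450 against drug-free wells. IC50 by nonlinear regression.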

Plasmodium falciparum [2] = experiment: Antimicrobial activity against chloroquine-resistant Plasmodium falciparum W2 by ELISA
Plasmodium falciparum [3] = experiment: Antimicrobial activity against chloroquine-sensitive Plasmodium falciparum D6 by ELISA; format: functional, organism-based; procedure, shortened: as §1
Plasmodium falciparum [4] = experiment: Antimicrobial activity against chloroquine-sensitive Plasmodium falciparum HB3 by ELISA
Plasmodium falciparum [5] = experiment: Antimicrobial activity against Plasmodium falciparum by ELISA; format: functional, organism-based
Procedure, shortened: (§2)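 Fresh patient isolates, taken before therapy, washed in RPMI 1640, diluted with group O erythrocytes to 0.05% parasitemia, ~2% PCV with 0.5% Albumax II. Added to dried predosed wells with seven duplicate 2-fold dilutions (CQ 15.7–1,002 nM; MDAQ 6.25–400 nM; QN 15.4–985 nM; DHA 0.13–8.5 nM; LM 0.2–12.5 nM; PQ 1.6–100 nM). Incubated 72 h, 37°C, 5% CO2, then freeze-thawed. HRP-2 ELISA (A450) compared against drug-free wells. IC50 from nonlinear regression.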

Plasmodium falciparum [6] = experiment: Antimicrobial activity against Plasmodium falciparum harboring mdr1 N86Y/D1246Y/Y184F mutant gene by ELISA; format: functional, organism-based; procedure, shortened: as §2

Row | Compound | IC50 (Plasmodium falciparum [1]) | IC50 (Plasmodium falciparum [2]) | IC50 (Plasmodium falciparum [3]) | IC50 (Plasmodium falciparum [4]) | IC50 (Plasmodium falciparum [5]) | IC50 (Plasmodium falciparum [6])
1 | CCNCc1cc(Nc2ccnc3cc(Cl)ccc23)ccc1O [DESETHYL AMODIAQUINE] | 262 nM | 268 nM | 30.9 nM | 29.8 nM | 66.4 nM | 6.3 nM
2 | Clc1ccc2c(N3CCN(CCCN4CCN(c5ccnc6cc(Cl)ccc56)CC4)CC3)ccnc2c1 [PIPERAQUINE] | 12.5 nM |  | 6.26 nM | 10.5 nM | 6.1 nM | 1.6 nM
3 | C[C@H]1[C@@H](O)O[C@@H]2O[C@@]3(C)CC[C@H]4[C@H](C)CC[C@@H]1[C@@]24OO3 [ARTENIMOL] | 0.49 nM | 0.41 nM | 0.79 nM | 0.71 nM | 0.55 nM | 
4 | C=C[C@H]1CN2CC[C@H]1C[C@H]2[C@H](O)c1ccnc2ccc(OC)cc12 [QUININE] | 276 nM | 491 nM | 107 nM | 236 nM | 94.4 nM | 15.4 nM
5 | CCCCN(CCCC)CC(O)c1cc(Cl)cc2c1-c1ccc(Cl)cc1/C2=C/c1ccc(Cl)cc1 (stereo not drawn) [LUMEFANTRINE] | 0.31 nM | 0.45 nM | 1.82 nM | 1.41 nM | 0.51 nM | 0.19 nM
